Measured values as given in ChEMBL document CHEMBL1156047, “Diastereoisomers of 2-benzyl-2, 3-dihydro-2-(1H-inden-2-yl)-1H-inden-1-ol: potential anti-inflammatory agents” (2009).

How the values were obtained:
[1] = tested on: Mus musculus; assay: Antiinflammatory activity against arachidonic acid-induced ear edema in Balb/C mouse at 300 ug/ear administered topically 1 hr before arachidonic acid challenge measured after 60 mins; format: functional
Outline: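 Topical application in 100 µL acetone (compound 300 µg, indomethacin 300 µg positive control, vehicle alone) to mouse ear; oedema induced with arachidonic acid (4 mg). Ear width measured with a micrometer screw gauge before and 60 min after induction. Oedema expressed as percentage of normal by comparing left and right ear widths. n = 4–8 per group.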

[2] = tested on: RBL-2H3; assay: Antiinflammatory activity against calcium ionophore A23187-induced beta-hexosaminidase release in rat RBL2H3 cells at 50 uM after 30 mins; format: functional; settings: RBL-2H3, 0.5 h
Outline: (§1)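 RBL-2H3 cells plated at 1 × 10⁵ cells/cm² in 24-well plates and allowed to adhere ≥3 h. Medium replaced with fresh medium containing calcium ionophore A23187 plus compound (0.3–50 µM range; DMSO 0.5% solvent control). Incubation 30 min, 37 °C, 5% CO₂. Supernatant β-hexosaminidase measured with p-nitrophenyl N-acetyl-glucosaminide in citrate pH 4.5 for 1 h at 37 °C, stopped with NaOH, read at 405 nm. Values are % of total (Triton X-100 lysate), spontaneous release subtracted. Triplicate.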

[3] = tested on: RBL-2H3; assay: Antiinflammatory activity against calcium ionophore A23187-induced beta-hexosaminidase release from rat RBL2H3 cells at 10 uM after 30 mins; format: functional; settings: RBL-2H3, 0.5 h; outline: as §1
[4] = tested on: RBL-2H3; assay: Antiinflammatory activity against calcium ionophore A23187-induced beta-hexosaminidase release from rat RBL2H3 cells after 30 mins; format: functional, cell-based; outline: as §1
[5] = tested on: Ileum; assay: Muscle relaxant activity in potassium-depolarized guinea pig ileum assessed as inhibition of calcium-induced contraction at 10 uM; format: functional; settings: Cavia porcellus
Outline: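 Isolated guinea-pig ileum depolarised with potassium; sustained contraction induced by calcium (2.5 mM). Test compounds at 1 × 10⁻⁵ M, with nifedipine 1 × 10⁻⁸ M as reference. Result expressed as % inhibition of the calcium contracture. Mean ± SEM, n = 6–12.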

[6] = tested on: Ileum; assay: Muscle relaxant activity in potassium-depolarized guinea pig ileum assessed as inhibition of calcium-induced contraction at 10 nM; format: functional; settings: Cavia porcellus
Outline: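 Isolated guinea-pig ileum, depolarised with potassium, in which calcium (2.5 mM) induced a sustained contraction. The agent was applied at 1 × 10^-8 M, and activity was expressed as percent inhibition of the calcium contracture. Values are given as mean with SEM, n = 6.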

SMILES | inhibition (INH) [1] | inhibition at 50 µM [2] | inhibition at 10 µM [3] | inhibition [4] | inhibition at 10 µM [5] | inhibition at 0.01 µM [6]
COc1ccc2c(c1)c(CC(=O)O)c(C)n2C(=O)c1ccc(Cl)cc1 [INDOMETHACIN] | 50% | – | – | – | – | –
O[C@H]1c2ccccc2C[C@]1(Cc1ccccc1)C1=Cc2ccccc2C1 | 45% | 96% | 45% | Dose-dependent effect | 18.9% | –
COC(=O)C1=C(C)NC(C)=C(C(=O)OC)C1c1ccccc1[N+](=O)[O-] [NIFEDIPINE] | – | – | – | – | – | 48.1%
O[C@H]1c2ccccc2C[C@@]1(Cc1ccccc1)C1=Cc2ccccc2C1 | 59% | 75% | 40% | Dose-dependent effect | 36.4% | –
